Reference: ChEMBL document CHEMBL4145447, “4-arylamidobenzyl substituted 5-bromomethylene-2(5H)-furanones for chronic bacterial infection” (Eur J Med Chem, 2018)
Active and inactive are the calls of the source. No cut-off for these calls is given here.

Assays:
[1] = molecular target: T1, Peroxisome proliferator-activated receptor gamma (Mus musculus) (UniProt P37238); assay: Agonist activity at PPARgamma in mouse RAW264.7 cells assessed as inhibition of LPS-induced ERk1/2 phosphorylation at Thr202/Tyr204 residues at 10 uM preincubated for 1 hr followed by LPS stimulation and measured after 4 hrs in presence of PPARgamma antagonist GW9662 by Western blot analysis; type: cell-based
T1 sequence (whole entry): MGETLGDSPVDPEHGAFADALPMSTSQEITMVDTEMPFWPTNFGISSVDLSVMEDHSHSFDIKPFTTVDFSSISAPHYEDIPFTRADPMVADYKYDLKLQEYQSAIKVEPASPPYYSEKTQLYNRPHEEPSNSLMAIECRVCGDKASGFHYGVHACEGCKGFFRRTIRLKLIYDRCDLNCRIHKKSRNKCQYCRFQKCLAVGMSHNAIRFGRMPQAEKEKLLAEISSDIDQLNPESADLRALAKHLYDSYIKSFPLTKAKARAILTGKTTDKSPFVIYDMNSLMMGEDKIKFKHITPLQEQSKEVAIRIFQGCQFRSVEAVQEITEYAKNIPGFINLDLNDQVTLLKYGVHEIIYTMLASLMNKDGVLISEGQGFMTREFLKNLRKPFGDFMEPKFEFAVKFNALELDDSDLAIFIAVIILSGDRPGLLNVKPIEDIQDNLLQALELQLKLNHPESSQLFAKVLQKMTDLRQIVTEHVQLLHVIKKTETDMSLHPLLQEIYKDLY
How it was run: (§1)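 Western blot: RAW264.7 cells (2 × 10^6/well) pretreated 1 h with compound (10 µM), antagonist GW9662 (5 µM) where stated, then LPS 500 ng/mL for 4 h. Lysis on ice with PMSF, BCA-normalised protein on SDS gels, PVDF transfer, milk block, phospho- and total-protein primary antibodies, HRP secondary, ECL detection. Densitometry normalised to internal control; n = 3.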

[2] = molecular target: T1, Peroxisome proliferator-activated receptor gamma (Mus musculus); assay: Agonist activity at PPARgamma in mouse RAW264.7 cells assessed as inhibition of LPS-induced IkB-alpha phosphorylation at Ser32/36 residues at 10 uM preincubated for 1 hr followed by LPS stimulation and measured after 4 hrs by Western blot analysis; type: cell-based; how it was run: as §1
RAW264.7 [3] = assay: Anti-inflammatory activity in mouse RAW264.7 cells assessed as inhibition of LPS-induced TNF-alpha production by measuring TNF-alpha level at 10 uM preincubated for 2 hrs followed by LPS stimulation and measured after 24 hrs by ELISA (reference value: 24216 +/- 498.7 pg/ml); type: functional
[4] = molecular target: T2, Anthranilate--CoA ligase (Pseudomonas aeruginosa (strain ATCC 15692 / DSM 22644 / CIP 104116 /JCM 14847 / LMG 12228 / 1C / PRS 101 / PAO1)) (UniProt Q9I4X3); assay: Inhibition of Pseudomonas aeruginosa PAO1 GFP-fused quorum sensing pqsA measured every 15 mins up to 12 hrs by GFP reporter gene assay
T2 sequence (whole entry): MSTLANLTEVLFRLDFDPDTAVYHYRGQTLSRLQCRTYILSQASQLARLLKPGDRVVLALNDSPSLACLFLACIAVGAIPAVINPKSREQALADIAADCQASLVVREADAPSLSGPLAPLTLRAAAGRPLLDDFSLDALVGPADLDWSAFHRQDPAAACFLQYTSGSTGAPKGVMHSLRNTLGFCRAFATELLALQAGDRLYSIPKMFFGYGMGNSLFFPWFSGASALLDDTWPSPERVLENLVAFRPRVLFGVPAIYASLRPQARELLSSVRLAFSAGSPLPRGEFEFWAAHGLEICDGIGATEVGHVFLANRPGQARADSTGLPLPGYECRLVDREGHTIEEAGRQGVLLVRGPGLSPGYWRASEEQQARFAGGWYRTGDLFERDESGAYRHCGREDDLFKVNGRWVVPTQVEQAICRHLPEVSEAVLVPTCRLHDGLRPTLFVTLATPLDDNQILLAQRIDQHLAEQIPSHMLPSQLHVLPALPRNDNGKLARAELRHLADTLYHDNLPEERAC
How it was run: (§2)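 GFP reporter strains of P. aeruginosa PAO1 (lasB-, rhlA- or pqsA-promoter fused to unstable gfp(ASV)) grown overnight in LB at 37 °C, 200 rpm, 18 h, then diluted 1:100. Culture mixed 1:1 with compound diluted in LB from 10 mM DMSO stock (0.1% DMSO final). Fluorescence (ex 485/em 528 nm) read every 15 min at 37 °C for ≥12 h.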

[5] = molecular target: T1, Peroxisome proliferator-activated receptor gamma (Mus musculus); assay: Agonist activity at PPARgamma in mouse RAW264.7 cells assessed as inhibition of LPS-induced NF-kB p65 phosphorylation at 10 uM preincubated for 1 hr followed by LPS stimulation and measured after 4 hrs by Western blot analysis; type: cell-based; how it was run: as §1
RAW264.7 [6] = assay: Anti-inflammatory activity in mouse RAW264.7 cells assessed as inhibition of LPS-induced NO production at 10 uM preincubated for 2 hrs followed by LPS stimulation and measured after 48 hrs by Griess method relative to control; type: functional
How it was run: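 RAW264.7 cells seeded at 5 × 10^4/well and cultured 18 h, then given 10 µM compound plus LPS 100 ng/mL for 48 h at 37 °C. Supernatant mixed 1:1 with Griess reagent (1% sulfanilamide, 0.1% naphthylethylenediamine in 5% phosphoric acid) for 10 min; nitrite read at OD540.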

[7] = molecular target: Elastase (Pseudomonas aeruginosa (strain ATCC 15692 / PAO1 / 1C / PRS 101 / LMG12228)) (UniProt P14756); assay: Inhibition of Pseudomonas aeruginosa PAO1 GFP-fused quorum sensing lasB at 10 uM measured every 15 mins up to 12 hrs by GFP reporter gene assay relative to control; how it was run: as §2
Sequence of Elastase (Pseudomonas aeruginosa (strain ATCC 15692 / PAO1 / 1C / PRS 101 / LMG12228)) (P14756 198-498 limits assumed): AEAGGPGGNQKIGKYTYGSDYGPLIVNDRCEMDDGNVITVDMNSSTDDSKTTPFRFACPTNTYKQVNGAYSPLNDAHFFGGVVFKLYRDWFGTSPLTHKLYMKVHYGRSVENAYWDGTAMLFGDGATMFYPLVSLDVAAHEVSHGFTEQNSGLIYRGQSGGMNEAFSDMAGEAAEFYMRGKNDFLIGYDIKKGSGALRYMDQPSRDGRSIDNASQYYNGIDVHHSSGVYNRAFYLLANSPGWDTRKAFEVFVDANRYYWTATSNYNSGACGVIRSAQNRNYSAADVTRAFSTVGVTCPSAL

Mus musculus [8] = assay: Anti-inflammatory activity in LPS-induced sepsis shock mouse model assessed as survival rate at 20 mg/kg, iv pretreated daily for 5 days followed LPS treatment on day 5 at 1 hr post last dose and measured after 7 days relative to control; type: functional
How it was run: (§3)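 Male SPF mice, randomly grouped, dosed i.v. with compound dissolved in DMSO and diluted in physiological saline; vehicle group given a similar volume. LPS was injected on day 5, 1 h after the last administration. Survival was recorded every 12 h for 7 days after LPS, with 11 animals per group per figure legend.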

Pseudomonas aeruginosa = assay: Growth inhibition of Pseudomonas aeruginosa PAO1 at 5 to 100 uM measured every 15 mins up to 12 hrs; type: organism-based; conditions: in vitro
How it was run: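 Growth of P. aeruginosa PAO1 was run like the reporter assay. The overnight LB culture was diluted in fresh LB and mixed in equal parts with compound diluted in LB, then growth was monitored in 96-well plates.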

Mus musculus [9] = assay: Anti-inflammatory activity in LPS-induced sepsis shock mouse model assessed as survival rate at 5 mg/kg, iv pretreated daily for 5 days followed LPS treatment on day 5 at 1 hr post last dose and measured after 7 days relative to control; type: functional; how it was run: as §3
[10] = molecular target: T1, Peroxisome proliferator-activated receptor gamma (Mus musculus); assay: Agonist activity at PPARgamma in mouse RAW264.7 cells assessed as inhibition of LPS-induced IkB-alpha phosphorylation at Ser32/36 residues at 10 uM preincubated for 1 hr followed by LPS stimulation and measured after 4 hrs in presence of PPARgamma antagonist GW9662 by Western blot analysis; type: cell-based; how it was run: as §1

Compound	inhibition [1]	inhibition [2]	Activity (RAW264.7 [3]) [pg/mL]	inhibition [4]	inhibition [5]	inhibition at 10 µM (RAW264.7 [6]) [%]	inhibition [7] [%]	survival at 20 mg/kg (Mus musculus [8]) [%]	growth inhibition (GI) (Pseudomonas aeruginosa)	survival at 5 mg/kg (Mus musculus [9]) [%]	inhibition [10]
O=C(Cc1ccc(F)cc1)Nc1ccc(CC2=CC(=O)OC2=CBr)cc1	inactive	Active	18322	Dose-dependent effect	Active	73.7	15.2	45.5	Non-Toxic	36.5	inactive
O=C(C=Cc1ccccc1)Nc1ccc(CC2=CC(=O)O/C2=C/Br)cc1	inactive	Active	19550		Active	70	11.8		Non-Toxic		inactive
